IDH1 R132H inh – inhibitors of human IDH1 R132H; AID 624101; inhibition, % at 10 µM; hit rate 0.18% among 70,000; IDH1 R132H reductase, diaphorase/resazurin fluorescence, 60 min; in the data active = inhibition above about 34%; inconclusive = no clear call, values can overlap the other calls; inactive = below about 11%
Target sequence (O75874 whole entry R132H): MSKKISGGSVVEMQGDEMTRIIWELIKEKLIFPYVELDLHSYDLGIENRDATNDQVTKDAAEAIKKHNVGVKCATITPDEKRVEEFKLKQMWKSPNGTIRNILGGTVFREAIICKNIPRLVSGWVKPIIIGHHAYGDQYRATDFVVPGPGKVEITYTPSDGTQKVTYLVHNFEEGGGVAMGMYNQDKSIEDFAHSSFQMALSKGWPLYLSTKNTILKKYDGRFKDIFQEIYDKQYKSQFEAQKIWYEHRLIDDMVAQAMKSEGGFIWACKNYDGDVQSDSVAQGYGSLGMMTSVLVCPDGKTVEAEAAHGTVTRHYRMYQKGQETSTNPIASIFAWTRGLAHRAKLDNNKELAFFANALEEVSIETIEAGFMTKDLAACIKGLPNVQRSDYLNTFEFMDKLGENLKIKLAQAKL
T cruzi growth-1 – blocks T. cruzi growth in NIH3T3 culture. T. cruzi beta-gal in NIH3T3, GalScreen luminescence, 90 h. inhibition, % at 8.34 µM. hit rate 5.9% among 77,000. AID 624255;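 active = mean inhibition above about 93%, with at least 55% of replicates each passing it, limit read from the data, passing the limit was not always enough; inconclusive = only one of those two conditions holds; inactive = neither condition holds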
Pf Dd2 inh – inhibitors of Plasmodium falciparum Dd2 growth | P. falciparum Dd2 growth, SYBR Green, 72 h; hits give low values | activity change, % at 10 µM | hit rate 2.3% among 94,000 | AID 1159554; in the data active = activity change below about -80%; inconclusive = no clear call, values can overlap the other calls
GASC1 inh – KDM4C (human) demethylase inhibition | Q9H3R0 | GST-KDM4C 2-372, H3K9me3 peptide, LANCE TR-FRET | inhibition, % at 12.5 µM | hit rate 0.15% among 96,000 | AID 720574;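 active = mean replicate inhibition above about 25%, with at least 55% of replicates also reaching it, limit read from the data, passing the limit was not always enough; inconclusive = only one of those two conditions met; inactive = neither condition met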
Target sequence (Q9H3R0 2-372 limits assumed): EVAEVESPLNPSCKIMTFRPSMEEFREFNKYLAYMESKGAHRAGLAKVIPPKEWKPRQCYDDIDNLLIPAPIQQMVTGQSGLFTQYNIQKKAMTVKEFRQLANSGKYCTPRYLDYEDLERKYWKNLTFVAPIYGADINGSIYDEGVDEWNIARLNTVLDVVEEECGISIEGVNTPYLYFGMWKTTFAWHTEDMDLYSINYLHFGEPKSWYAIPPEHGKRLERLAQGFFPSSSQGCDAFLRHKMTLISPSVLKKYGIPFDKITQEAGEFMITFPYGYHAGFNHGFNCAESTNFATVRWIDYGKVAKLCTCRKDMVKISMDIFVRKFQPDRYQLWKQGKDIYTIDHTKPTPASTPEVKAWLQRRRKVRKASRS
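reagent = H3K9me3 peptide substrate, Fe(II), 2-oxoglutarate | system = GST-tagged GASC-1 (JMJD2C) catalytic fragment, aa 2-372 | amount = enzyme final amount 10 nM | read-out = Fall in 671/618 emission ratio as inhibition | medium = HEPES buffer, pH 7.5, plus ascorbate | schedule = 30 min reaction, 60 min detection, RT | measured by = LANCE TR-FRET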
T cruzi growth-2 – inhibitors of T. cruzi proliferation | hit rate 72% among 5,600 | AID 651739 | inhibition, % at 8.35 µM | T. cruzi beta-gal in NIH3T3, GalScreen luminescence, 90 h | shares compounds with T cruzi growth-1;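 active = mean replicate inhibition above about 95% and at least 55% of replicates individually reaching it, limit read from the data; inconclusive = only one of the two criteria is met; inactive = neither criterion is met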
T cruzi growth-3 – inhibitors of T. cruzi proliferation. shares compounds with T cruzi growth-1. T. cruzi beta-gal in NIH3T3, GalScreen luminescence, 90 h. inhibition, % at 2.09 µM. hit rate 21% among 5,600. AID 651740;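 active = mean inhibition above about 95%, with at least 55% of replicates also reaching it, limit read from the data; inconclusive = meets just one of the two conditions; inactive = meets neither condition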
NIH3T3 tox – NIH/3T3 (mouse) viability loss; shares compounds with T cruzi growth-1; NIH/3T3 viability, CellTiter-Glo ATP luminescence, 90 h; cytotoxicity (signal decrease), % at 8.35 µM; hit rate 14% among 5,600; AID 651742;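 active = mean signal decrease across replicates above about 35% based on untreated-well scatter, with enough replicates individually passing, limit read from the data; inconclusive = no rule stated though some were filed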
3T3 cytotox 2 – NIH/3T3 (mouse) viability loss; shares compounds with T cruzi growth-1; NIH/3T3 viability, CellTiter-Glo ATP luminescence, 90 h; inhibition, % at 24.9 µM; hit rate 56% among 5,600; AID 651744;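 active = mean loss of cell viability signal at or above a set limit, and enough replicates individually reaching it; inconclusive = meets only the mean limit or only the replicate share; inactive = meets neither condition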
Numbers stand for hits. The list is not random: actives were taken first. Their share in the collection is about 5.8%.

How did C[C@H](CO)N1C[C@H](C)[C@H](CN(C)Cc2ccc3c(c2)OCO3)OCCCC[C@H](C)Oc2ccc(NC(=O)c3ccncc3)cc2C1=O do in these assays?
IDH1 R132H inh: inactive; T cruzi growth-1: inactive; Pf Dd2 inh: inactive; GASC1 inh: inactive

How did C[C@H](CO)N1C[C@H](C)[C@@H](CN(C)C(=O)c2ccccc2)Oc2cc(C3=CCCCC3)ccc2S1(=O)=O do in these assays?
T cruzi growth-1: inactive; Pf Dd2 inh: inactive; GASC1 inh: inactive

What do the screens show for `COCC(=O)N1CCCCN2[C@@H](CO)[C@H](c3ccc(C#Cc4cccnc4)cc3)[C@@H]2C1`?
T cruzi growth-1: 99; Pf Dd2 inh: inactive; GASC1 inh: inactive; T cruzi growth-2: inactive; T cruzi growth-3: inactive; NIH3T3 tox: inactive; 3T3 cytotox 2: inactive

Results for C[C@@H]1CCCCO[C@H](CN(C)S(=O)(=O)c2cccs2)[C@@H](C)CN([C@H](C)CO)C(=O)c2cc(NC(=O)Nc3ccc(F)cc3)ccc2O1 ?
T cruzi growth-1: inactive; Pf Dd2 inh: inactive; GASC1 inh: inactive

How did COc1ccc(S(=O)(=O)N(C)C[C@@H]2Oc3c(NC(=O)Nc4cccc5ccccc45)cccc3C(=O)N([C@H](C)CO)C[C@@H]2C)cc1 do in these assays?
IDH1 R132H inh: inactive; T cruzi growth-1: 126; Pf Dd2 inh: -92; GASC1 inh: inactive; T cruzi growth-2: inconclusive; T cruzi growth-3: inactive; NIH3T3 tox: inactive; 3T3 cytotox 2: 30

What do the screens show for `COc1ccc(NC(=O)Nc2ccc3c(c2)C(=O)N([C@H](C)CO)C[C@@H](C)[C@H](CN(C)S(=O)(=O)c2ccc(OC)cc2)OCCCC[C@@H](C)O3)cc1`?
IDH1 R132H inh: inactive; T cruzi growth-1: 105; Pf Dd2 inh: inactive; GASC1 inh: inactive; T cruzi growth-2: 109; T cruzi growth-3: inactive; NIH3T3 tox: inactive; 3T3 cytotox 2: inactive

How did C[C@@H]1CCCCO[C@@H](CN(C)Cc2ccccc2)[C@@H](C)CN([C@@H](C)CO)C(=O)c2cc(NC(=O)Nc3cccc4ccccc34)ccc2O1 do in these assays?
IDH1 R132H inh: inactive; T cruzi growth-1: 115; Pf Dd2 inh: inactive; GASC1 inh: inactive; T cruzi growth-2: 107; T cruzi growth-3: 109; NIH3T3 tox: inactive; 3T3 cytotox 2: inactive

Results for O=C(c1cccc(F)c1)N1CCCCN2[C@H](CO)[C@H](c3ccc(-c4ccc(F)cc4)cc3)[C@H]2C1 ?
T cruzi growth-1: 111; Pf Dd2 inh: inactive; T cruzi growth-2: 102; T cruzi growth-3: inactive; NIH3T3 tox: inactive; 3T3 cytotox 2: 104

What do the screens show for `O=C(C[C@@H]1C[C@@H]2c3cc(NC(=O)Nc4ccc(C(F)(F)F)cc4)ccc3O[C@@H]2[C@H](CO)O1)NCc1cccnc1`?
IDH1 R132H inh: inactive; T cruzi growth-1: inactive; Pf Dd2 inh: inactive; GASC1 inh: inactive

Results for CCCN1C[C@@H](C)[C@H](OC)CN(C)C(=O)c2cc(NS(=O)(=O)c3ccccc3)ccc2OC[C@@H]1C ?
IDH1 R132H inh: inactive; T cruzi growth-1: inactive; Pf Dd2 inh: inactive; GASC1 inh: inactive

Results for O=C(NCC[C@@H]1CC[C@H](NC(=O)c2ccncc2)[C@H](CO)O1)Nc1ccc(Cl)cc1 ?
IDH1 R132H inh: inactive; T cruzi growth-1: 101; Pf Dd2 inh: inactive; GASC1 inh: inactive; T cruzi growth-2: 97; T cruzi growth-3: inactive; NIH3T3 tox: inactive; 3T3 cytotox 2: inactive

What do the screens show for `CC(C)NC(=O)N(C)C[C@@H]1Oc2c(NC(=O)Nc3ccc(C(F)(F)F)cc3)cccc2C(=O)N([C@@H](C)CO)C[C@H]1C`?
T cruzi growth-1: inactive; Pf Dd2 inh: inactive; GASC1 inh: inactive

How did Cc1ccc(-c2ccc3c(c2)O[C@@H](CN(C)Cc2ccc(F)cc2)[C@@H](C)CN([C@@H](C)CO)S3(=O)=O)cc1 do in these assays?
IDH1 R132H inh: inactive; T cruzi growth-1: inactive; Pf Dd2 inh: inactive; GASC1 inh: inactive

How did C[C@@H]1CCCCO[C@H](CN(C)C(=O)Nc2ccc3c(c2)OCO3)[C@H](C)CN([C@H](C)CO)C(=O)c2cc(NC(=O)Nc3ccc(F)cc3)ccc2O1 do in these assays?
IDH1 R132H inh: inactive; T cruzi growth-1: 102; Pf Dd2 inh: -88; GASC1 inh: inactive; T cruzi growth-2: 100; T cruzi growth-3: inactive; NIH3T3 tox: inactive; 3T3 cytotox 2: inactive

Results for COc1ccc(CN(C)C[C@H]2Oc3ccc(NC(=O)CCN4CCOCC4)cc3CC(=O)N([C@H](C)CO)C[C@@H]2C)cc1 ?
IDH1 R132H inh: inactive; Pf Dd2 inh: inactive; GASC1 inh: inactive

What do the screens show for `O=C(c1ccc(F)cc1)N1C[C@H]2[C@@H](c3ccccc31)[C@@H](CO)N2C(=O)c1ccccc1`?
T cruzi growth-1: inactive; Pf Dd2 inh: inactive; GASC1 inh: inactive

What do the screens show for `Cc1ccc(S(=O)(=O)N[C@@H]2CC[C@H](CCNC(=O)CN3CCOCC3)O[C@@H]2CO)cc1`?
IDH1 R132H inh: inactive; T cruzi growth-1: inactive; Pf Dd2 inh: inactive; GASC1 inh: inactive

How did C[C@@H]1CN([C@@H](C)CO)C(=O)c2cccc(NC(=O)Nc3ccc(F)cc3)c2O[C@@H]1CN(C)C(=O)Nc1ccc(C(F)(F)F)cc1 do in these assays?
IDH1 R132H inh: inactive; T cruzi growth-1: inconclusive; Pf Dd2 inh: inactive; GASC1 inh: inactive; T cruzi growth-2: 111.4; T cruzi growth-3: inactive; NIH3T3 tox: inactive; 3T3 cytotox 2: 40.3

Results for C[C@H]1CCCCO[C@H](CN(C)C(=O)Cc2ccccc2)[C@@H](C)CN([C@@H](C)CO)C(=O)c2cc(NC(=O)Nc3ccccc3)ccc2O1 ?
IDH1 R132H inh: inactive; T cruzi growth-1: 99; Pf Dd2 inh: inactive; GASC1 inh: inactive; T cruzi growth-2: 109; T cruzi growth-3: inactive; NIH3T3 tox: inactive; 3T3 cytotox 2: inactive

How did CNC[C@H]1Oc2ccc(N(C)C)cc2C(=O)N([C@@H](C)CO)C[C@H]1C do in these assays?
IDH1 R132H inh: inactive; T cruzi growth-1: inactive; Pf Dd2 inh: inactive

Results for CC(=O)N1[C@@H]2c3ccc(-c4cccc(F)c4)c(=O)n3C[C@@H]2[C@@H](CO)[C@@H]1C(=O)NCC1CC1 ?
T cruzi growth-1: inactive; Pf Dd2 inh: inactive; GASC1 inh: inactive

How did CCC(=O)N1CCCCN2[C@H](CO)[C@H](c3ccc(C#Cc4ccccc4F)cc3)[C@H]2C1 do in these assays?
T cruzi growth-1: inactive; Pf Dd2 inh: inactive; GASC1 inh: inactive

How did CC(C)NC(=O)N(C)C[C@@H]1Oc2ncc(C#CCN(C)C)cc2C(=O)N([C@H](C)CO)C[C@@H]1C do in these assays?
IDH1 R132H inh: inactive; T cruzi growth-1: inactive; Pf Dd2 inh: inactive; GASC1 inh: inactive

Results for O=S(=O)(Cc1ccccc1)N1CCCCN2[C@H](C1)[C@H](c1ccc(C#Cc3ccccc3)cc1)[C@@H]2CO ?
T cruzi growth-1: 104; Pf Dd2 inh: inactive; GASC1 inh: inactive; T cruzi growth-2: 108; T cruzi growth-3: inconclusive; NIH3T3 tox: inactive; 3T3 cytotox 2: 107

What do the screens show for `CC(C)(O)C#Cc1ccc([C@H]2[C@@H](CO)N3CCCCN(C(=O)c4cccc(F)c4)C[C@@H]23)cc1`?
T cruzi growth-1: 102.6; Pf Dd2 inh: inactive; GASC1 inh: inactive; T cruzi growth-2: 104.6; T cruzi growth-3: inactive; NIH3T3 tox: inactive; 3T3 cytotox 2: inactive

What do the screens show for `O=C1CN(S(=O)(=O)Cc2ccccc2)C[C@@H]2[C@@H](c3ccc(C#CC4CC4)cc3)[C@H](CO)N12`?
Pf Dd2 inh: inactive; GASC1 inh: inactive
